In ChEMBL document CHEMBL4196135, “Helvolic Acid Derivatives with Antibacterial Activities against Streptococcus agalactiae from the Marine-Derived Fungus Aspergillus fumigatus HNMF0047” (2018):
Values after ≈ are worked out from the molar mass of the structure shown. Active and inactive are the calls of the source. No cut-off for these calls is given here.

Tests used:
Streptococcus agalactiae = assay: Antimicrobial activity against Streptococcus agalactiae after 24 hrs by two-fold dilution method; format: functional
Outline: (§1)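 Two-fold serial dilution assay reporting MIC in μg/mL, run alongside Staphylococcus aureus, Escherichia coli, Bacillus subtilis and Streptococcus agalactiae. Tobramycin served as positive control.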

Staphylococcus aureus = assay: Antimicrobial activity against Staphylococcus aureus after 24 hrs by two-fold dilution method; format: functional; outline: as §1
Escherichia coli = assay: Antimicrobial activity against Escherichia coli at 128 ug/ml after 24 hrs by two-fold dilution method; format: functional, organism-based
Bacillus subtilis = assay: Antimicrobial activity against Bacillus subtilis at 128 ug/ml after 24 hrs by two-fold dilution method; format: functional, organism-based

MIC (Streptococcus agalactiae) [µg/mL] | MIC (Staphylococcus aureus) [µg/mL] | Compound | Activity (Escherichia coli) | Activity (Bacillus subtilis)
> 128 | > 128 | CC(=O)O[C@@H]1C(=O)[C@@]2(C)[C@@H](CC[C@H]3C4=C(CCC=C(C)C)C(=O)O[C@H]4C[C@@]32C)[C@@]2(C)C=CC(=O)[C@@H](C)[C@H]12 | inactive | inactive
> 128 | > 128 | CCC(=O)O[C@@H]1C(=O)[C@@]2(C)[C@@H](CC[C@H]3C4=C(CCC=C(C)C)C(=O)O[C@H]4C[C@@]32C)[C@@]2(C)C=CC(=O)[C@@H](C)[C@H]12 | inactive | inactive
> 128 | > 128 | CC(=O)O[C@@H]1C(=O)[C@@]2(C)[C@@H](CC[C@H]3C4=C(CCC=C(C)C)C(=O)O[C@H]4C[C@@]32C)[C@@]2(C)CCC(=O)[C@@H](C)[C@H]12 | inactive | inactive
> 128 | > 128 | CC(C)=CCCC1=C2[C@H](C[C@@]3(C)[C@H]2CC[C@H]2[C@@]4(C)CCC(=O)[C@@H](C)[C@@H]4[C@H](O)C(=O)[C@@]23C)OC1=O | inactive | inactive
2 (≈ 3.43 µM) | 8 (≈ 13.7 µM) | CCC(=O)O[C@@H]1C(=O)[C@@]2(C)[C@@H](CC[C@H]3/C(=C(\CCC=C(C)C)C(=O)O)[C@@H](OC(C)=O)C[C@@]32C)[C@@]2(C)C=CC(=O)[C@@H](C)[C@H]12 | inactive | inactive
> 128 | > 128 | CC(=O)O[C@H]1C[C@@]2(C)[C@@H](CC[C@H]3[C@@]4(C)C=CC(=O)[C@@H](C)[C@@H]4[C@H](OC(C)=O)C(=O)[C@@]32C)/C1=C1\CC[C@H](C(C)(C)O)OC1=O | inactive | inactive
> 128 | > 128 | CC(C)=CCCC1=C2[C@H](C[C@@]3(C)[C@H]2CC[C@H]2[C@@]4(C)C=CC(=O)[C@@H](C)[C@@H]4[C@H](O)C(=O)[C@@]23C)OC1=O | inactive | inactive
16 (≈ 27.5 µM) | 16 (≈ 27.5 µM) | CCC(=O)O[C@H]1C[C@@]2(C)[C@@H](CC[C@H]3[C@@]4(C)C=CC(=O)[C@@H](C)[C@@H]4[C@H](OC(C)=O)C(=O)[C@@]32C)/C1=C(\CCC=C(C)C)C(=O)O | inactive | inactive
64 (≈ 109 µM) | > 128 | CC(=O)O[C@H]1C[C@@]2(C)[C@@H](CC[C@H]3[C@@]4(C)C=CC(=O)[C@@H](C)[C@@H]4[C@H](OC(C)=O)C(=O)[C@@]32C)/C1=C1\CC[C@@H](C(C)(C)O)OC1=O | inactive | inactive
8 (≈ 14.1 µM) | 16 (≈ 28.1 µM) | CC(=O)O[C@H]1C[C@@]2(C)[C@@H](CC[C@H]3[C@@]4(C)C=CC(=O)[C@@H](C)[C@@H]4[C@H](OC(C)=O)C(=O)[C@@]32C)/C1=C(\CCC=C(C)C)C(=O)O [HELVOLIC ACID] | inactive | inactive

Compound | MIC (Streptococcus agalactiae) [µg/mL] | MIC (Staphylococcus aureus) [µg/mL] | Activity (Escherichia coli) | Activity (Bacillus subtilis)
NC[C@H]1O[C@H](O[C@H]2[C@H](O)[C@@H](O[C@H]3O[C@H](CO)[C@@H](O)[C@H](N)[C@H]3O)[C@H](N)C[C@@H]2N)[C@H](N)C[C@@H]1O [TOBRAMYCIN] | 32 (≈ 68.4 µM) | 1 (≈ 2.14 µM) |  | 
